Bioassay records (PubChem)
Most compounds without a hit are left out; they make up all but 4% or so of the library.
Ecoli rRNA inh – inhibitors of bacterial rRNA selective over humanized ribosomes. GFP signal change (wild-type ribosome), % (no concentration beside the values). 1.6% of 350,000 active. AID 720706. E. coli WT GFP vs humanized-ribosome RFP mutants, fluorescence, 24 h; stronger effect = lower value; DMSO median 0, no signal -100;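 active = significant combined selectivity score with lowered wild-type GFP, culture density cut under 30%, mutant RFP and density less affected; inactive = any of these conditions unmet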
FN deposition inh – fibronectin deposition inhibition; AH1F fibroblasts, Alexa488-fibronectin deposition fluorescence, overnight; inhibition, % at 12.6 µM; 0.086% of 350,000 active;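 active = mean inhibition across replicates of 30% or more, regardless of how many single replicates reach that level; inconclusive = mean under 30% yet at least half of replicates reach 30%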
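material = AH1F fibroblast monolayer depositing Alexa488-labelled fibronectin into matrix | amount = 10000 AH1F cells/well | buffer or medium = DMEM plus 2% serum, read in PBS | incubation = 1 h cell adhesion before compound, then overnight fibronectin incubation | detection = fluorescence at 485 nm excitation, 525 nm emission | evaluation = percent inhibition as loss of matrix-bound fibronectin fluorescence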
FGF22 binding – FGF22 (human) thermal shift binding | Q9HCT0 | recombinant FGF22 thermal shift, SYPRO orange fluorescence; percent of sucrose octasulfate shift, DMSO zero | activity (Tm shift, normalised), % at 9.99 µM | 1.5% of 340,000 active;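 active = mean Tm shift, scaled 0 neutral to 100 positive control, at about 1.3% or above, every replicate too, limit read from the data; inconclusive = no clear call, values can overlap the other calls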
Statin myotox sup – suppression of simvastatin myotoxicity | C2C12 myotubes + simvastatin, ATP luminescence, 48 h; scaled: DMSO 0, geranylgeraniol control 100 | 0.78% of 330,000 active | rescue of ATP level, % at 7.49 µM;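 active = mean ATP rescue above about 67%, or every replicate alone reaching that limit, limit read from the data, passing the limit was not always enough; inconclusive = no clear call, values can overlap the other calls; inactive = mean under the limit and some replicate under it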;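 note: myotubes were challenged with 10 µM simvastatin during compound exposure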
SIRT5 block – inhibitors of human sirtuin-5 desuccinylase; inhibition, % at 15 µM; 1.1% of 330,000 active; Purified SirT5, succinyl-peptide AMC, trypsin-coupled fluorescence; in the data active = inhibition above about 15%; inconclusive = no clear call, values can overlap the other calls
E-selectin induc – E-selectin induction on HUVECs; P16581; HUVEC E-selectin immunofluorescence imaging; normalized: neutral wells 0, TNF-alpha wells 100; activation, % at 7.58 µM; 0.37% of 260,000 active;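 active = mean E-selectin-positive cell signal at least 10% of the positive control, reached in at least 60% of replicates, without over 20% cell loss; inconclusive = no rule given, readout overlaps actives, possibly toxicity-flagged; inactive = the rest, including those meeting only one limit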
Target sequence (P16581 whole entry, looked up): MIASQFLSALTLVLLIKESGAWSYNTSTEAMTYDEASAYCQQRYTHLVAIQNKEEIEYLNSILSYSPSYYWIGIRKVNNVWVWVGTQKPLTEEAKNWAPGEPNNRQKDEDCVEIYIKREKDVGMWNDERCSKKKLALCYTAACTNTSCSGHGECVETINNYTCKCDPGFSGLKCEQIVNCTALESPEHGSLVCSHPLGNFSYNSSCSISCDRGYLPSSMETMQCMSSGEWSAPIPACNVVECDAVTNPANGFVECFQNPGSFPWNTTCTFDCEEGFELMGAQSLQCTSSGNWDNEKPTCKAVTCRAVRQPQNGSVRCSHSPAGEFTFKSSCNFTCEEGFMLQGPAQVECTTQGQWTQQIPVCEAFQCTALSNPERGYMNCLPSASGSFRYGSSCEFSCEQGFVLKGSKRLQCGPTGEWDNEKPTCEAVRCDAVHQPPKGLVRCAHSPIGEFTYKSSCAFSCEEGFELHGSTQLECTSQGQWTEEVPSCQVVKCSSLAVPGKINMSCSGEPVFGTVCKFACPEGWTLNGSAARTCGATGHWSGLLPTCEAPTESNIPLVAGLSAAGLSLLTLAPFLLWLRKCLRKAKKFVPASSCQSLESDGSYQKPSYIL
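Test system: HUVEC; input: 3,000 HUVEC/well; measured by: immunofluorescence imaging; read-out: % PE-positive cells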
Each line names hits and unclear results; the compound was inactive in the other large screens; ! = a repeat was not active.

CCC(=O)Nc1cccc(C(=O)OCC(=O)c2ccccc2Cl)c1	none (no result: Ecoli rRNA inh, FGF22 binding, SIRT5 block, E-selectin induc)
CCC(=O)Nc1ccc2c(c1)C(=O)N(C)C[C@H](OC)[C@@H](C)CN(Cc1ccccc1F)[C@H](C)CO2	none
CC(=O)N1CCCCN2[C@@H](CO)[C@H](c3ccc(Br)cc3)[C@@H]2C1	SIRT5 block 17 (no result: FN deposition inh)
Cc1ccc(SCc2cn3cc(Cl)ccc3n2)cc1	none (no result: Statin myotox sup)
COc1ccc(NC(=O)Cn2nc3n(c2=S)CCC3)cc1	Statin myotox sup 100 (no result: Ecoli rRNA inh, FN deposition inh, FGF22 binding, SIRT5 block, E-selectin induc)
N#Cc1ccccc1NC(=O)COC(=O)C1CCN(C(=O)c2ccc(Cl)cc2)CC1	none
Cn1cc(C(=O)Nc2ccc(F)c(F)c2)cn1	Statin myotox sup 89.7 (no result: Ecoli rRNA inh, FN deposition inh, FGF22 binding, SIRT5 block, E-selectin induc)
NS(=O)(=O)c1ccc(CCNc2ccn3nc(-c4ccccc4)cc3n2)cc1	none
Cc1cccc(OCCC(=O)Nc2ccc(S(=O)(=O)N3CCCC3)cc2)c1	Statin myotox sup 109 (no result: Ecoli rRNA inh, FN deposition inh, FGF22 binding, SIRT5 block, E-selectin induc)
CCC(=O)NC[C@H]1[C@@H](c2ccccc2)[C@@H](CO)N1C(=O)C1CCC1	none (no result: FN deposition inh)
COc1ccc(C(=O)C2CCCN(Cc3cn[nH]c3-c3ccccc3)C2)cc1OC (stereo not given)	SIRT5 block 29
C[C@H](CO)N1C[C@H](C)[C@@H](CN(C)C(=O)C2CCOCC2)Oc2ncc(C3=CCCC3)cc2C1=O	none (no result: FN deposition inh)
C[C@@H]1CN([C@@H](C)CO)C(=O)c2cc(NS(=O)(=O)c3cn(C)cn3)ccc2O[C@@H](C)CCCCO[C@@H]1CN(C)Cc1ccc(C(F)(F)F)cc1	SIRT5 block 15.4 (no result: FN deposition inh, Statin myotox sup)
CCOC(=O)CN(C(=O)CNC(=O)c1ccco1)C(C(=O)NC1CCCCC1)c1cccs1 (stereo not given)	Statin myotox sup 124 (no result: Ecoli rRNA inh, FGF22 binding, SIRT5 block, E-selectin induc)
COc1ccc(CNC(=O)c2cc3c(c(-c4cccc(-c5ccc(C#N)cc5)c4)n2)[C@@H](CCO)N([S@](=O)C(C)(C)C)C3)cc1	none
CCC(=O)N1C[C@@H](C)[C@H](OC)CN(C)C(=O)c2cc(NC(=O)Nc3ccccc3)ccc2OC[C@H]1C	none (no result: SIRT5 block)
CCOC(=O)C1=C(C)N=C2SC(C)C(=O)N2C1c1ccccc1 (stereo not given)	none
CCCNC(=O)N1C[C@@H](O)COC[C@@H]2O[C@H](CC(=O)N3CCC(Cc4ccccc4)CC3)CC[C@H]21	SIRT5 block 23
CCOc1ccccc1NC(=O)NCc1cccnc1	FGF22 binding 43 (no result: Statin myotox sup)
C[C@@H]1CN([C@@H](C)CO)C(=O)c2cc(NC(=O)Nc3cccc4ccccc34)ccc2O[C@H]1CN(C)C(=O)Nc1ccc2c(c1)OCO2	none (no result: FN deposition inh)
CCn1ccnc1CN(C)Cc1cn(-c2ccccc2)nc1-c1ccc(OC)cc1F	FGF22 binding 45 (no result: E-selectin induc)
COc1ccc(NC(=S)NC(=O)c2ccccc2Cl)cc1	FGF22 binding 43.2
O=C1Nc2ccccc2C1=Nc1ccc(-c2nnc3n2CCCCC3)cc1	FGF22 binding 42.9 (no result: SIRT5 block)
COc1ccccc1N1CCN(C(=O)c2cc(-c3ccc(F)cc3)[nH]c2C)CC1	Statin myotox sup 118.8
CCSC1=NCCN1C(=O)Cc1ccc(-c2ccccc2)cc1	none (no result: FN deposition inh, Statin myotox sup, E-selectin induc)
O=C(NCC(=O)N(Cc1ccccc1)C(C(=O)NC1CCCCC1)c1ccco1)c1ccco1 (stereo not given)	Statin myotox sup 110 (no result: Ecoli rRNA inh, FN deposition inh, FGF22 binding, SIRT5 block, E-selectin induc)
CCCCCCCCN1C(=O)[C@H](CC(=O)NCCCN2CCCC2=O)C[C@@]2(C(=O)OC)CC(C)(C)CC=C12	SIRT5 block 19.2 (no result: Statin myotox sup)
O=C(c1cc2cc(Cl)ccc2[nH]1)N1CCN(c2ccc(F)cc2)CC1	none
CCS(=O)(=O)Nc1ccc2c(c1)C(=O)N(C)C[C@@H](OC)[C@H](C)CN(Cc1nccs1)[C@@H](C)CO2	none
C[C@H](CO)N1C[C@H](C)[C@@H](CN(C)CC2CCCCC2)OCCCC[C@H](C)Oc2ccc(NC(=O)Nc3ccc4c(c3)OCO4)cc2C1=O	Statin myotox sup 70 (no result: FN deposition inh)
COc1cccc(NC(=O)N[C@@H]2CC[C@H](CC(=O)N3CCOCC3)O[C@@H]2CO)c1	none (no result: FN deposition inh)
C[C@@H]1CN([C@H](C)CO)C(=O)Cc2cc(NC(=O)CCC(F)(F)F)ccc2O[C@@H]1CN(C)S(=O)(=O)c1ccc(F)cc1	none (no result: FN deposition inh)
CC(C)c1csc(CN2CCC(C(=O)Nc3cccc(-c4ccco4)c3)CC2)n1	FGF22 binding 44.4 (no result: Ecoli rRNA inh, Statin myotox sup, SIRT5 block)
COCC#Cc1ccc([C@@H]2[C@@H](CO)N3CCCCN(S(=O)(=O)c4ccccc4F)C[C@@H]23)cc1	none (no result: Ecoli rRNA inh, FN deposition inh, E-selectin induc)
Cc1nc(C(=O)NNC(=O)c2ccc(Cl)cc2)c(C(F)(F)F)o1	Ecoli rRNA inh -29.8 (no result: Statin myotox sup)
C[C@@H](NC(=O)C[C@H]1C=C[C@H](NC(=O)C2CC2)[C@H](CO)O1)c1ccccc1	none
CC(C)NC(=O)N(C)C[C@H]1Oc2ccc(NC(=O)CCC(F)(F)F)cc2CC(=O)N([C@@H](C)CO)C[C@H]1C	E-selectin induc 55 (no result: FN deposition inh)
Cc1noc(C)c1S(=O)(=O)Nc1ccc2c(c1)C(=O)N([C@@H](C)CO)C[C@H](C)[C@H](CN(C)S(=O)(=O)c1cn(C)cn1)O2	none
CNC[C@@H]1Oc2ccc(NC(=O)C3CC3)cc2CC(=O)N([C@@H](C)CO)C[C@H]1C	none (no result: FN deposition inh)
CC1CCC(C(C)C)C(OC(=O)Cn2c(-c3ccccc3)[n+](C)c3ccccc32)C1 (stereo not given)	Ecoli rRNA inh -51!, SIRT5 block 19! (no result: Statin myotox sup)
CC(C)c1ccc(C(=O)Nc2nnc(S(=O)(=O)N3CCCCC3)s2)cc1	E-selectin induc 44.8
O=C(C[C@H]1CC[C@@H](NC(=O)c2ccc3c(c2)OCO3)[C@H](CO)O1)NCc1ccc(Oc2ccccc2)cc1	Statin myotox sup 68
Cc1ccc(N2C(=O)C(F)(F)C2c2ccccc2)cc1 (stereo not given)	none
CCNC(=O)N(C)C[C@H]1N[C@@](C)(C(=O)OC)[C@H]2C(=O)N(Cc3ccccc3)C(=O)[C@@H]12	none (no result: E-selectin induc)
